According to ChEMBL document CHEMBL4680184, “Simple amphiphilic α-hydrazido acids: Rational design, synthesis, and in vitro bioactivity profile of a novel class of potential antimicrobial compounds” (Eur J Med Chem, 2020):
≈ marks a conversion by molar mass, not a printed value. Calls of active or inactive are those of the source. The rule behind the calls is not given here.

Assays:
[1] = tested on: Staphylococcus aureus; assay: Antibacterial activity against linezolid-methicillin-resistant Staphylococcus aureus AOUC 0915 assessed as inhibition of visible growth after 24 hrs by broth microdilution method; format: functional
Outline: (§1)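 Broth microdilution per CLSI: strains grown 6 h in BHI broth, diluted in Mueller-Hinton II broth to 1 × 10^6 cfu/mL, mixed 1:1 with serial dilutions of compound in MHII (compounds dissolved in sterile water); aerobic incubation 37 °C, 24 h. MIC = lowest concentration with no visible growth. Tetracycline internal control; triplicate.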

[2] = tested on: Enterococcus faecalis; assay: Antibacterial activity against Enterococcus faecalis ATCC 29212; format: functional
Outline: (§2)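 Compounds dissolved in sterile water at the highest achievable concentration, then serially diluted in Mueller-Hinton II broth per CLSI broth microdilution. Strains grown 6 h in BHI, diluted in MHII to 1 × 10^6 cfu/mL final. Aerobic incubation 37 °C, 24 h; tetracycline internal control; bacteria-only growth controls. MIC = lowest concentration with no visible growth; triplicate.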

[3] = tested on: Staphylococcus aureus; assay: Antibacterial activity against Staphylococcus aureus ATCC 29213; format: functional; outline: as §1
[4] = tested on: Enterococcus faecalis; assay: Antibacterial activity against Enterococcus faecalis ATCC 29212 assessed as inhibition of visible growth after 24 hrs by broth microdilution method; format: functional; outline: as §2
[5] = tested on: Enterococcus faecium; assay: Antibacterial activity against Enterococcus faecium 135562 (35C) assessed as inhibition of visible growth after 24 hrs by broth microdilution method; format: functional; outline: as §2
[6] = tested on: Staphylococcus aureus; assay: Antibacterial activity against Staphylococcus aureus ATCC 29213 assessed as inhibition of visible growth after 24 hrs by broth microdilution method; format: functional; outline: as §2
[7] = tested on: Escherichia coli; assay: Antibacterial activity against Escherichia coli ATCC 25922 assessed as inhibition of visible growth after 24 hrs by broth microdilution method; format: functional; outline: as §2
[8] = tested on: Pseudomonas aeruginosa; assay: Antibacterial activity against Pseudomonas aeruginosa ATCC 27853 assessed as inhibition of visible growth after 24 hrs by broth microdilution method; format: functional; outline: as §2
[9] = Hemolytic activity against human erythrocytes measured after 1 hr by microplate reader based spectrophotometric analysis; format: ADME, cell-based, Erythrocyte
Outline: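 Heparinized fresh human blood washed three times in PBS pH 7.4 (1000 g, 10 min), resuspended ~20 vol %. Equal volume with 1:2 serial dilutions of compound in PBS, 1 h at 37 °C; PBS and 0.2 vol % Triton X-100 controls. Supernatant diluted 1:60, A350 read. HC50 from three- or four-parameter Hill fit; mean of three replicates.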

[10] = Therapeutic index, ratio of HC50 for human erythrocytes to MIC for Staphylococcus aureus ATCC 29213; format: toxicity; conditions: read-out: TI
[11] = Therapeutic index, ratio of HC50 for human erythrocytes to MIC for Escherichia coli ATCC 25922; format: toxicity; conditions: read-out: TI
[12] = tested on: Escherichia coli; assay: Antibacterial activity against gentamicin-colistin-resistant Escherichia coli 288328 assessed as inhibition of visible growth after 24 hrs by broth microdilution method; format: functional; outline: as §1
[13] = Therapeutic index, ratio of HC50 for human erythrocytes to MIC for linezolid-methicillin-resistant Staphylococcus aureus AOUC 0915; format: toxicity
Outline: (§3)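 TI = HC50/MIC. HC50: washed heparinized human erythrocytes (~20 vol % in PBS pH 7.4) mixed 1:1 with 1:2 serial compound dilutions in PBS, 1 h at 37 °C; supernatant A350 read; PBS and 0.2 vol % Triton X-100 as 0 and 100% lysis; HC50 by Hill logistic regression, mean of three replicates.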

[14] = Therapeutic index, ratio of HC50 for human erythrocytes to MIC for gentamycin-colistin-resistant Escherichia coli 288328; format: toxicity; outline: as §3
[15] = tested on: Staphylococcus aureus; assay: Antibacterial activity against Staphylococcus aureus ATCC 29213 after preincubated with plasma for 6 hrs by broth microdilution method; format: functional, organism-based
[16] = Retention time of the compound by RP-HPLC analysis; format: physicochemical
Outline: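 RP-HPLC on C18 column (5 µm, 200 × 4.6 mm), 0.5 mL/min; hydrochlorides at 0.5–1 mg/mL in water:2-propanol 70:30, gradient to 10:90 over 40 min, then 20 min at 10:90. Adjusted retention time = instrumental retention time minus hold-up time.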

[17] = tested on: Escherichia coli; assay: Antibacterial activity against Escherichia coli ATCC 25922; format: functional; outline: as §1
[18] = Chemical stability of the compound in pH 7.4 phosphate buffered saline at 1 ug/ml assessed as compound degradation after 8 weeks; format: physicochemical; conditions: buffer, pH 7.4, 1344 h, at 1 µg/mL
[19] = Chemical stability of the compound in pH 1.5 hydrochloride solution at 1 ug/ml assessed as compound degradation after 8 weeks; format: physicochemical; conditions: buffer, pH 1.5, 1344 h, at 1 µg/mL
[20] = Chemical stability of the compound in hydrochloride water at 1 ug/ml assessed as compound degradation after 8 weeks; format: physicochemical; conditions: buffer, 1344 h, at 1 µg/mL
[21] = tested on: Cell membrane; assay: Induction of outer membrane permeabilization in Escherichia coli ATCC 25922 assessed as increase in fluorescence intensity at 8 ug/ml measured every 1 sec for 10 mins by NPN-probe based assay; format: subcellular; conditions: dose 8.0 µg/ml, in the assay text read “every 0.1 sec” for “every 1 sec”
Outline: (§4)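 Midlog E. coli (6 h growth, 10^8 cells/mL) washed, resuspended in PBS pH 7.2, held at 4 °C, used within 3 h; equilibrated 15 min at 25 °C. NPN 1 µM working plus compound 8 µg/mL working. Fluorescence ex 350/em 420 nm, read every 0.1 s for 10 min; rate constant from exponential rise-to-maximum fit; probe-only, buffer controls.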

[22] = tested on: Cell membrane; assay: Induction of outer membrane permeabilization in gentamycin-colistin resistant Escherichia coli 288328 assessed as increase in fluorescence intensity at 8 ug/ml measured every 1 sec for 10 mins by NPN-probe based assay; format: subcellular; conditions: dose 8.0 µg/ml, in the assay text read “every 0.1 sec” for “every 1 sec”; outline: as §4
[23] = tested on: Cell membrane; assay: Induction of inner membrane permeabilization in Escherichia coli ATCC 25922 assessed as increase in fluorescence intensity at 8 ug/ml measured every 1 sec for 10 mins by PI-probe based assay; format: subcellular; conditions: dose 8.0 µg/ml, in the assay text read “every 0.1 sec” for “every 1 sec”
Outline: (§5)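 Same washed midlog E. coli suspension (PBS pH 7.2, 10^8 cells/mL, 25 °C after 15 min equilibration). Propidium iodide 15 µM working with compound at 8 µg/mL working. Fluorescence ex 535/em 617 nm every 0.1 s over 10 min; rate constant from exponential rise-to-maximum fit; controls without cells or compound.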

[24] = tested on: Cell membrane; assay: Induction of inner membrane permeabilization in gentamycin-colistin resistant Escherichia coli 288328 assessed as increase in fluorescence intensity at 8 ug/ml measured every 1 sec for 10 mins by PI-probe based assay; format: subcellular; conditions: dose 8.0 µg/ml, in the assay text read “every 0.1 sec” for “every 1 sec”; outline: as §5
[25] = tested on: Cell membrane; assay: Induction of outer membrane permeabilization in Escherichia coli ATCC 25922 assessed as rate constant by measuring NPN uptake at 8 ug/ml measured every 1 sec for 10 mins; format: subcellular; conditions: dose 8.0 µg/ml, in the assay text read “every 0.1 sec” for “every 1 sec”; outline: as §4
[26] = tested on: Cell membrane; assay: Induction of outer membrane permeabilization in gentamycin-colistin resistant Escherichia coli 288328 assessed as rate constant by measuring NPN uptake at 8 ug/ml […]; conditions: dose 8.0 µg/ml
[27] = tested on: Cell membrane; assay: Induction of inner membrane permeabilization in Escherichia coli ATCC 25922 assessed as rate constant by measuring PI uptake at 8 ug/ml […]; conditions: dose 8.0 µg/ml
[28] = tested on: Cell membrane; assay: Induction of inner membrane permeabilization in gentamycin-colistin resistant Escherichia coli 288328 assessed as rate constant by measuring PI uptake at 8 ug/ml […]; conditions: dose 8.0 µg/ml

| Molecule | MIC [4] | MIC [5] | MIC [6] | MIC [7] | MIC [8] | HC50 at 1 h [9] | selectivity ratio [10] | selectivity ratio [11] | Retention_time [16] | further results |
| --- | --- | --- | --- | --- | --- | --- | --- | --- | --- | --- |
| COc1cccc(OC)c1C(=O)N[C@@H]1C(=O)N2[C@@H]1SC(C)(C)[C@@H]2C(=O)O [METHICILLIN] |  |  |  |  |  |  |  |  |  | MIC [1]: > 1020 mg/L; MIC [2]: > 16 mg/L; MIC [3]: 0.5 mg/L (≈ 1.31 µM) |
| CCCCCCCCCCCCNC(=O)CN(NC(=O)c1ccccc1)C(=O)CN.Cl | 4 mg/L | 4 mg/L | 4 mg/L | 4 mg/L | 64 mg/L | 195 µg/mL | 49 | 49 | 19.7 min | MIC [1]: 4 mg/L; MIC [12]: 4 mg/L; selectivity ratio [13]: 49; selectivity ratio [14]: 49; Activity [15]: Active |
| GENTAMICIN |  |  |  |  |  |  |  |  |  | MIC [12]: 128 mg/L; MIC [2]: 4 mg/L; MIC [3]: 0.12 mg/L; MIC [17]: 0.25 mg/L |
| CCCCCCCCCCCCCCCCCC(=O)NN(CC(=O)NCCC)C(=O)CN.Cl | 32 mg/L | 16 mg/L | 64 mg/L | 512 mg/L | 512 mg/L | 234 µg/mL | 3.7 | 0.5 | 26.5 min |  |
| CCCCCCCCNC(=O)CN(NC(=O)CCCCCCC)C(=O)CN.Cl | 32 mg/L | 16 mg/L | 16 mg/L | 16 mg/L | 32 mg/L | 131 µg/mL | 8.2 | 8.2 | 17.8 min | Stabilty [18]: Stable; Activity [15]: Active; Stabilty [19]: Stable; Stabilty [20]: Stable |
| CCCNC(=O)CN(NC(C)=O)C(=O)CN.O=C(O)C(F)(F)F | 2050 mg/L | 2050 mg/L | 1020 mg/L | 2050 mg/L | 2050 mg/L | 2700 µg/mL | 2.6 | 1.3 | 0.3 min |  |
| CCCCCCCCCCCCNC(=O)CN(NC(=O)C(C)(C)C)C(=O)CN.Cl | 8 mg/L | 8 mg/L | 4 mg/L | 8 mg/L | 16 mg/L | 394 µg/mL | 99 | 49 | 19.8 min | MIC [1]: 4 mg/L; MIC [12]: 8 mg/L; selectivity ratio [13]: 99; selectivity ratio [14]: 49; Activity [21]: Active; Activity [22]: Active; Activity [23]: Active; Activity [24]: Active; Activity [25]: 0.25 min⁻¹; Activity [26]: 0.31 min⁻¹; Activity [27]: 0.22 min⁻¹; Activity [28]: 0.24 min⁻¹; Activity [15]: Active |
| CCCCCCCC(=O)NN(CC(=O)NCCC)C(=O)CN.Cl | 1020 mg/L | 1020 mg/L | 1020 mg/L | 1020 mg/L | 2050 mg/L | 433 µg/mL | 0.4 | 0.4 | 5.2 min |  |
| CCCCCCCCCCCC(=O)NN(CC(=O)NCCCCCCCC)C(=O)CN.Cl | 16 mg/L | 8 mg/L | 64 mg/L | 128 mg/L | 128 mg/L | 486 µg/mL | 7.6 | 3.8 | 23.5 min |  |
| CCCCCCCCCCCCNC(=O)CN(NC(=O)CCCCCCC)C(=O)CN.Cl | 32 mg/L | 16 mg/L | 64 mg/L | 256 mg/L | 512 mg/L | 367 µg/mL | 5.7 | 1.4 | 24 min |  |
| CCCCCCCCCCCC(=O)NN(CC(=O)NCCC)C(=O)CN.Cl | 64 mg/L | 64 mg/L | 64 mg/L | 64 mg/L | 64 mg/L | 167 µg/mL | 2.6 | 2.6 | 16.6 min |  |
| CCCCCCCCNC(=O)CN(NC(=O)OCc1ccccc1)C(=O)CN.Cl | 128 mg/L | 64 mg/L | 64 mg/L | 64 mg/L | 128 mg/L | 189 µg/mL | 3 | 3 | 14.3 min |  |
| CCCCCCCCCCCCCCCCCCNC(=O)CN(NC(=O)OCc1ccccc1)C(=O)CN.Cl | 512 mg/L | 256 mg/L | 512 mg/L | 512 mg/L | 512 mg/L | 243 µg/mL | 0.5 | 0.5 | 30.9 min |  |
